# Measurements as given in ChEMBL document CHEMBL1155841, “Methyl (11aS)-1,2,3,5,11,11a-hexahydro-3,3-dimethyl-1-oxo-6H-imidazo-[3',4':1,2]pyridin[3,4-b]indol-2-substituted acetates: synthesis and three-dimensional quantitative structure-activity relationship investigation as a class of novel vasodilators” (2008).
# Species on record: Rattus norvegicus
# Assay: Vasorelaxation activity against noradrenaline-induced hypertonic contraction in Wistar rat aorta strips at 5 mM
# Type: functional
# Set-up: scale not given: the % may be the effect or the level left
# Outline: (§1)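 Aortic strips first contracted with 59 µM noradrenaline, then washed out and stabilized for 30 min. After fresh solution, 59 µM NE was re-added, and peak contraction was taken as 100%. Test agent, dissolved in ethanol, was then added, with ethanol alone as vehicle control. Percent relaxation of the NE contraction was recorded as activity, given as mean ± SD, n = 6.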
row,Structure (SMILES),Activity [%]
1,COC(=O)[C@H](Cc1ccccc1)NC(=O)[C@@H]1Cc2c([nH]c3ccccc23)CN1C(=O)OC(C)(C)C,0
2,COC(=O)[C@@H](NC(=O)[C@@H]1Cc2c([nH]c3ccccc23)CN1C(=O)OC(C)(C)C)C(C)O (some centres undefined),0
3,COC(=O)[C@H](CCCNC(=N)N)NC(=O)[C@@H]1Cc2c([nH]c3ccccc23)CN1C(=O)OC(C)(C)C,11.3
4,COC(=O)[C@H](Cc1c[nH]c2ccccc12)NC(=O)[C@@H]1Cc2c([nH]c3ccccc23)CN1C(=O)OC(C)(C)C,15.2
5,COC(=O)CNC(=O)[C@@H]1Cc2c([nH]c3ccccc23)CN1C(=O)OC(C)(C)C,13.5
6,COC(=O)[C@H](Cc1c[nH]cn1)NC(=O)[C@@H]1Cc2c([nH]c3ccccc23)CN1C(=O)OC(C)(C)C,0
7,COC(=O)[C@H](CC(N)=O)NC(=O)[C@@H]1Cc2c([nH]c3ccccc23)CN1C(=O)OC(C)(C)C,0
8,COC(=O)[C@@H](NC(=O)[C@@H]1Cc2c([nH]c3ccccc23)CN1C(=O)OC(C)(C)C)C(C)C,8.9
9,COC(=O)C[C@H](NC(=O)[C@@H]1Cc2c([nH]c3ccccc23)CN1C(=O)OC(C)(C)C)C(=O)OC,0
10,COC(=O)[C@H](C)NC(=O)[C@@H]1Cc2c([nH]c3ccccc23)CN1C(=O)OC(C)(C)C,18.8
11,CCC(C)[C@H](NC(=O)[C@@H]1Cc2c([nH]c3ccccc23)CN1C(=O)OC(C)(C)C)C(=O)OC (some centres undefined),10.9
12,COC(=O)[C@H](CO)NC(=O)[C@@H]1Cc2c([nH]c3ccccc23)CN1C(=O)OC(C)(C)C,6.1
13,COC(=O)CC[C@H](NC(=O)[C@@H]1Cc2c([nH]c3ccccc23)CN1C(=O)OC(C)(C)C)C(=O)OC,0
14,CN1CC(=O)N2[C@H](c3ccc4c(c3)OCO4)c3[nH]c4ccccc4c3C[C@@H]2C1=O [TADALAFIL],89.9
15,COC(=O)[C@H](CCC(N)=O)NC(=O)[C@@H]1Cc2c([nH]c3ccccc23)CN1C(=O)OC(C)(C)C,0
16,COC(=O)[C@H](CCSC)NC(=O)[C@@H]1Cc2c([nH]c3ccccc23)CN1C(=O)OC(C)(C)C,6
17,COC(=O)[C@H](CC(C)C)NC(=O)[C@@H]1Cc2c([nH]c3ccccc23)CN1C(=O)OC(C)(C)C,7.8
18,COC(=O)[C@H](Cc1ccc(O)cc1)NC(=O)[C@@H]1Cc2c([nH]c3ccccc23)CN1C(=O)OC(C)(C)C,7.4

# Species on record: Rattus norvegicus
# Assay: Vasorelaxation activity against noradrenaline-induced hypertonic contraction in Wistar rat aorta strips at 50 uM
# Type: functional
# Set-up: scale not given: the % may be the effect or the level left
# Outline: as §1
row,Structure (SMILES),Activity [%]
1,COC(=O)[C@H](CC(N)=O)N1C(=O)[C@@H]2Cc3c([nH]c4ccccc34)CN2C1(C)C,0
2,COC(=O)[C@H](CCSC)N1C(=O)[C@@H]2Cc3c([nH]c4ccccc34)CN2C1(C)C,15.1
3,COC(=O)[C@H](Cc1ccccc1)N1C(=O)[C@@H]2Cc3c([nH]c4ccccc34)CN2C1(C)C,0
4,COC(=O)[C@H](Cc1c[nH]cn1)N1C(=O)[C@@H]2Cc3c([nH]c4ccccc34)CN2C1(C)C,0
5,COC(=O)[C@H](CO)N1C(=O)[C@@H]2Cc3c([nH]c4ccccc34)CN2C1(C)C,16.9
6,COC(=O)[C@H](Cc1ccc(O)cc1)N1C(=O)[C@@H]2Cc3c([nH]c4ccccc34)CN2C1(C)C,16.3
7,COC(=O)[C@H](C)N1C(=O)[C@@H]2Cc3c([nH]c4ccccc34)CN2C1(C)C,91.8
8,COC(=O)[C@H](CCC(N)=O)N1C(=O)[C@@H]2Cc3c([nH]c4ccccc34)CN2C1(C)C,0
9,COC(=O)[C@H](CCCNC(=N)N)N1C(=O)[C@@H]2Cc3c([nH]c4ccccc34)CN2C1(C)C,36.7
10,COC(=O)[C@H](CC(C)C)N1C(=O)[C@@H]2Cc3c([nH]c4ccccc34)CN2C1(C)C,15.7
11,CCC(C)[C@@H](C(=O)OC)N1C(=O)[C@@H]2Cc3c([nH]c4ccccc34)CN2C1(C)C (some centres undefined),34
12,COC(=O)[C@H](C(C)O)N1C(=O)[C@@H]2Cc3c([nH]c4ccccc34)CN2C1(C)C (some centres undefined),0
13,COC(=O)C[C@@H](C(=O)OC)N1C(=O)[C@@H]2Cc3c([nH]c4ccccc34)CN2C1(C)C,6.3
14,COC(=O)CC[C@@H](C(=O)OC)N1C(=O)[C@@H]2Cc3c([nH]c4ccccc34)CN2C1(C)C,9.9
15,CC(=O)OCC[N+](C)(C)C [ACETYLCHOLINE],42.3
16,COC(=O)CN1C(=O)[C@@H]2Cc3c([nH]c4ccccc34)CN2C1(C)C,45.5
17,COC(=O)[C@H](Cc1c[nH]c2ccccc12)N1C(=O)[C@@H]2Cc3c([nH]c4ccccc34)CN2C1(C)C,63.5
18,COC(=O)[C@H](C(C)C)N1C(=O)[C@@H]2Cc3c([nH]c4ccccc34)CN2C1(C)C,24.2

# Species on record: Rattus norvegicus
# Assay: Vasorelaxation activity against noradrenaline-induced hypertonic contraction in Wistar rat aorta strips
# Type: functional
# Outline: as §1
row,Structure (SMILES),Activity
1,COC(=O)[C@H](C)N1C(=O)[C@@H]2Cc3c([nH]c4ccccc34)CN2C1(C)C,Dose-dependent effect
2,CCC(C)[C@@H](C(=O)OC)N1C(=O)[C@@H]2Cc3c([nH]c4ccccc34)CN2C1(C)C (some centres undefined),Dose-dependent effect
3,COC(=O)[C@H](Cc1c[nH]c2ccccc12)N1C(=O)[C@@H]2Cc3c([nH]c4ccccc34)CN2C1(C)C,Dose-dependent effect
